Activity calls are given as the source filed them. The calls are words filed in the database; no cut-off is given here.
Key:
Klebsiella pneumoniae [1] = experiment: Potentiation of colistin-induced antibacterial activity against Klebsiella pneumoniae 2210291 harbouring mcr-1 gene assessed as reduction in colistin MIC at 15 uM incubated for 16 hrs by broth microdilution method; assay type: functional, organism-based
Summary of the method: (§1)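 For the dose-response, colistin MIC was measured against mcr-1 plasmid-bearing E. coli, K. pneumoniae and A. baumannii while the adjuvant concentration was lowered stepwise (30, 15 μM, down to 5 μM). The aim was to find where the MIC rose above the 2 μg/mL CLSI susceptibility breakpoint.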

[2] = Cytotoxicity against mouse 4T1 cells assessed as reduction in cell viability incubated for 18 hrs by MTT assay; assay type: cell-based
Summary of the method: (§2)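 4T1 mouse mammary tumor cells exposed to compound for 18 h, alone or together with colistin at 1 μg/mL. Medium then aspirated and replaced with 0.5 mg/mL MTT in culture medium for colorimetric viability read-out. CT50 taken as the concentration giving 50% cell viability.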

Acinetobacter baumannii [3] = experiment: Potentiation of colistin-induced antibacterial activity against Acinetobacter baumannii 17978 harbouring mcr-1 gene assessed as reduction in colistin MIC at 15 uM incubated for 16 hrs by broth microdilution method; assay type: functional, organism-based; summary of the method: as §1
Acinetobacter baumannii [4] = experiment: Potentiation of colistin-induced antibacterial activity against Acinetobacter baumannii 17978 assessed as colistin MIC at 50 uM incubated for 16 hrs by broth microdilution method (reference value: 2 ug/ml); assay type: functional; conditions: Acinetobacter baumannii, 17978, 16 h
Klebsiella pneumoniae [5] = experiment: Potentiation of colistin-induced antibacterial activity against Klebsiella pneumoniae 2210291 assessed as colistin MIC at 50 uM incubated for 16 hrs by broth microdilution method (reference value: 1 ug/ml); assay type: functional; conditions: Klebsiella pneumoniae, 2210291, 16 h
Escherichia coli [6] = experiment: Potentiation of colistin-induced antibacterial activity against Escherichia coli YD626 harbouring mcr-1 gene assessed as colistin MIC at 50 uM incubated for 16 hrs by broth microdilution method (reference value: 8 ug/ml); assay type: functional; conditions: YD626, 16 h
Klebsiella pneumoniae [7] = experiment: Potentiation of colistin-induced antibacterial activity against Klebsiella pneumoniae 2210291 harbouring mcr-1 gene assessed as colistin MIC at 50 uM incubated for 16 hrs by broth microdilution method (reference value: 16 ug/ml); assay type: functional; conditions: Klebsiella pneumoniae, 2210291, 16 h
Acinetobacter baumannii [8] = experiment: Potentiation of colistin-induced antibacterial activity against Acinetobacter baumannii 17978 harbouring mcr-1 gene assessed as colistin MIC at 50 uM incubated for 16 hrs by broth microdilution method (reference value: 16 ug/ml); assay type: functional; conditions: Acinetobacter baumannii, 17978, 16 h
Escherichia coli [9] = experiment: Potentiation of colistin-induced antibacterial activity against Escherichia coli YD626 harbouring mcr-1 gene assessed as reduction in colistin MIC at 15 uM incubated for 16 hrs by broth microdilution method; assay type: functional, organism-based; summary of the method: as §1
Escherichia coli [10] = experiment: Potentiation of colistin-induced antibacterial activity against Escherichia coli YD626 assessed as colistin MIC at 50 uM incubated for 16 hrs by broth microdilution method (reference value: 1 ug/ml); assay type: functional; conditions: YD626, 16 h
[11] = Cytotoxicity against mouse 4T1 cells assessed as reduction in cell viability in presence of 1 ug/ml colistin incubated for 18 hrs by MTT assay; assay type: cell-based; summary of the method: as §2
Acinetobacter baumannii [12] = experiment: Antivirulence activity in Acinetobacter baumannii 4106 infected Galleria mellonella larvae model assessed as survival rate at 100 mg/kg measured at 24 hrs interval over 4 days; assay type: functional
Summary of the method: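 A. baumannii 4106 was given to Galleria mellonella larvae at 6 × 10^5 CFU, the lethal inoculum found by dose escalation. Larvae were treated with colistin 50 mg/kg, adjuvant 50 mg/kg, colistin plus adjuvant (50 mg/kg each), or tigecycline 100 mg/kg as positive control. Survival was scored out to day 4.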

[13] = Hemolytic activity in sheep RBC at 200 uM incubated for 1 hr by UV spectrophotometry; assay type: ADME, cell-based, Ovis aries, Erythrocyte; conditions: sheep red blood cells (erythrocytes), read-out: Activity
Summary of the method: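 Red blood cells exposed to compound at 200 μM, with percent cell lysis recorded.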

Klebsiella pneumoniae [14] = experiment: Potentiation of colistin-induced antibacterial activity against Klebsiella pneumoniae C3 assessed as reduction in colistin MIC at 10 uM incubated for 16 hrs by broth microdilution method (reference value: 512 ug/ml); assay type: functional; conditions: C3, 16 h
Klebsiella pneumoniae [15] = experiment: Potentiation of colistin-induced antibacterial activity against Klebsiella pneumoniae B9 assessed as reduction in colistin MIC at 20 uM incubated for 16 hrs by broth microdilution method (reference value: 512 ug/ml); assay type: functional; conditions: B9, 16 h
Klebsiella pneumoniae [16] = experiment: Potentiation of colistin-induced antibacterial activity against Klebsiella pneumoniae 2210291 harbouring mcr-1 gene assessed as reduction in colistin MIC at 15 uM incubated for 16 hrs by broth microdilution method (reference value: 16 ug/ml); assay type: functional; conditions: Klebsiella pneumoniae, 2210291, 16 h; summary of the method: as §1
Acinetobacter baumannii [17] = experiment: Potentiation of colistin-induced antibacterial activity against Acinetobacter baumannii 17978 harbouring mcr-1 gene assessed as reduction in colistin MIC at 15 uM incubated for 16 hrs by broth microdilution method (reference value: 16 ug/ml); assay type: functional; conditions: Acinetobacter baumannii, 17978, 16 h; summary of the method: as §1
Acinetobacter baumannii [18] = experiment: Potentiation of colistin-induced antibacterial activity against Acinetobacter baumannii 3941 assessed as reduction in colistin MIC at 10 uM incubated for 16 hrs by broth microdilution method (reference value: 512 ug/ml); assay type: functional; conditions: Acinetobacter baumannii, 3941, 16 h
Acinetobacter baumannii [19] = experiment: Potentiation of colistin-induced antibacterial activity against Acinetobacter baumannii 4106 assessed as reduction in colistin MIC at 20 uM incubated for 16 hrs by broth microdilution method (reference value: 1024 ug/ml); assay type: functional; conditions: Acinetobacter baumannii, 4106, 16 h
Klebsiella pneumoniae [20] = experiment: Potentiation of colistin-induced antibacterial activity against Klebsiella pneumoniae B9 assessed as reduction in colistin MIC at 10 uM incubated for 16 hrs by broth microdilution method (reference value: 512 ug/ml); assay type: functional; conditions: B9, 16 h
Summary of the method: (§3)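 Colistin MIC was measured against chromosomally colistin-resistant strains (K. pneumoniae B9, C3; A. baumannii 4106, among four strains) with adjuvant at fixed levels from 20 μM down to 7.5 μM. Fold reduction was reported against colistin alone, with the CLSI breakpoint taken as ≤2 μg/mL.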

Acinetobacter baumannii [21] = experiment: Potentiation of colistin-induced antibacterial activity against Acinetobacter baumannii 3941 assessed as reduction in colistin MIC at 15 uM incubated for 16 hrs by broth microdilution method (reference value: 512 ug/ml); assay type: functional; conditions: Acinetobacter baumannii, 3941, 16 h
Klebsiella pneumoniae [22] = experiment: Potentiation of colistin-induced antibacterial activity against Klebsiella pneumoniae C3 assessed as reduction in colistin MIC at 15 uM incubated for 16 hrs by broth microdilution method (reference value: 512 ug/ml); assay type: functional; conditions: C3, 16 h
Acinetobacter baumannii [23] = experiment: Potentiation of colistin-induced antibacterial activity against Acinetobacter baumannii 3941 assessed as reduction in colistin MIC at 20 uM incubated for 16 hrs by broth microdilution method (reference value: 512 ug/ml); assay type: functional; conditions: Acinetobacter baumannii, 3941, 16 h
Acinetobacter baumannii [24] = experiment: Potentiation of colistin-induced antibacterial activity against Acinetobacter baumannii 4106 assessed as reduction in colistin MIC at 10 uM incubated for 16 hrs by broth microdilution method (reference value: 1024 ug/ml); assay type: functional; conditions: Acinetobacter baumannii, 4106, 16 h
Klebsiella pneumoniae [25] = experiment: Potentiation of colistin-induced antibacterial activity against Klebsiella pneumoniae B9 assessed as reduction in colistin MIC at 5 uM incubated for 16 hrs by broth microdilution method (reference value: 512 ug/ml); assay type: functional; conditions: B9, 16 h
Acinetobacter baumannii [26] = experiment: Potentiation of colistin-induced antibacterial activity against Acinetobacter baumannii 4106 assessed as reduction in colistin MIC at 15 uM incubated for 16 hrs by broth microdilution method (reference value: 1024 ug/ml); assay type: functional; conditions: Acinetobacter baumannii, 4106, 16 h
Klebsiella pneumoniae [27] = experiment: Potentiation of colistin-induced antibacterial activity against Klebsiella pneumoniae B9 assessed as reduction in colistin MIC at 15 uM incubated for 16 hrs by broth microdilution method (reference value: 512 ug/ml); assay type: functional; conditions: B9, 16 h
Klebsiella pneumoniae [28] = experiment: Potentiation of colistin-induced antibacterial activity against Klebsiella pneumoniae B9 assessed as reduction in colistin MIC at 7.5 uM incubated for 16 hrs by broth microdilution method (reference value: 512 ug/ml); assay type: functional; conditions: B9, 16 h
Escherichia coli [29] = experiment: Potentiation of colistin-induced antibacterial activity against Escherichia coli YD626 harbouring mcr-1 gene assessed as reduction in colistin MIC at 15 uM incubated for 16 hrs by broth microdilution method (reference value: 8 ug/ml); assay type: functional; conditions: YD626, 16 h; summary of the method: as §1
Klebsiella pneumoniae [30] = experiment: Potentiation of colistin-induced antibacterial activity against Klebsiella pneumoniae C3 assessed as reduction in colistin MIC at 20 uM incubated for 16 hrs by broth microdilution method (reference value: 512 ug/ml); assay type: functional; conditions: C3, 16 h; summary of the method: as §3

SMILES | MIC (Acinetobacter baumannii [4]) [µg/mL] | MIC (Klebsiella pneumoniae [5]) [µg/mL] | MIC (Escherichia coli [6]) [µg/mL] | MIC (Klebsiella pneumoniae [7]) [µg/mL] | MIC (Acinetobacter baumannii [8]) [µg/mL] | MIC (Escherichia coli [10]) [µg/mL] | other results
O=C(NCCc1c[nH]c2ccccc12)Nc1cc(C(F)(F)F)cc(C(F)(F)F)c1 | 0.125 | 0.25 | 1 | 1 | 0.5 | 0.0313 | Activity (Klebsiella pneumoniae [1]): Active; CC50 at 18 h [2]: 60.5 µM; Activity (Acinetobacter baumannii [3]): Active; Activity (Escherichia coli [9]): Active; CC50 at 18 h [11]: 61.8 µM
CN(C)c1cc(NC(=O)CNC(C)(C)C)c(O)c2c1C[C@H]1C[C@H]3[C@H](N(C)C)C(O)=C(C(N)=O)C(=O)[C@@]3(O)C(O)=C1C2=O [TIGECYCLINE] | – | – | – | – | – | – | Activity (Acinetobacter baumannii [12]): 20%
CCCCc1ccc(NC(=O)NCCc2c[nH]c3ccc(Br)cc23)cc1 | 2 | 0.5 | 8 | 16 | 16 | 1 | hemolysis at 1 h, 200 µM [13]: < 2.5%
O=C(NCCc1c[nH]c2ccccc12)Nc1cc(Cl)c(Br)c(Cl)c1 | 0.5 | 0.5 | 1 | 1 | 1 | 0.125 | Activity (Klebsiella pneumoniae [1]): Active; Activity (Acinetobacter baumannii [3]): Active; Activity (Escherichia coli [9]): Active
O=C(NCCc1c[nH]c2ccc(Br)cc12)Nc1ccc(Cl)c(Cl)c1 | 0.5 | 0.5 | 0.5 | 0.5 | 1 | 0.25 | MIC (Klebsiella pneumoniae [14]): 4 µg/mL; MIC (Klebsiella pneumoniae [15]): ≤ 0.25 µg/mL; MIC (Klebsiella pneumoniae [16]): 1 µg/mL; MIC (Acinetobacter baumannii [17]): 1 µg/mL; MIC (Acinetobacter baumannii [18]): 8 µg/mL; MIC (Acinetobacter baumannii [19]): 2 µg/mL; MIC (Klebsiella pneumoniae [20]): 1 µg/mL; MIC (Acinetobacter baumannii [21]): 4 µg/mL; MIC (Klebsiella pneumoniae [22]): 2 µg/mL; MIC (Acinetobacter baumannii [23]): 2 µg/mL; MIC (Acinetobacter baumannii [24]): 4 µg/mL; MIC (Klebsiella pneumoniae [25]): 8 µg/mL; MIC (Acinetobacter baumannii [26]): 2 µg/mL; MIC (Klebsiella pneumoniae [27]): 0.5 µg/mL; MIC (Klebsiella pneumoniae [28]): 2 µg/mL; MIC (Escherichia coli [29]): 1 µg/mL; MIC (Klebsiella pneumoniae [30]): 1 µg/mL
CC(C)n1cc(-c2cccc(NC(=O)Nc3cc(Cl)c(Br)c(Cl)c3)c2)nc1N | – | – | – | – | – | – | CC50 at 18 h [2]: 23.2 µM; CC50 at 18 h [11]: 15.6 µM
O=C(NCc1c[nH]c2ccccc12)Nc1cc(Br)cc(Br)c1 | 1 | 0.5 | 4 | 16 | 8 | 0.25 | –
CCCCc1ccc(C(=O)NCCc2c[nH]c3ccc(Br)cc23)cc1 | 0.5 | 0.25 | 4 | 4 | 4 | 0.125 | –
CCCCc1ccc(C(=O)NCCc2c[nH]c3ccccc23)cc1 | 0.25 | 0.125 | 4 | 8 | 4 | 0.0625 | –
CCCCc1ccc(NC(=O)NCCc2c[nH]c3ccccc23)cc1 | 2 | 1 | 8 | 16 | 16 | 1 | –
O=C(NCCc1c[nH]c2ccc(Br)cc12)Nc1cc(C(F)(F)F)cc(C(F)(F)F)c1 | 0.25 | 0.5 | 4 | 2 | 2 | 0.0313 | –
O=C(Nc1cc(C(F)(F)F)cc(C(F)(F)F)c1)Nc1ccc2[nH]ccc2c1 | 1 | 0.5 | 4 | 8 | 8 | 0.5 | –
O=C(Nc1ccc(Cl)c(Cl)c1)Nc1ccc2[nH]ccc2c1 | 2 | 1 | 8 | 16 | 16 | 0.5 | –
O=C(NCCc1c[nH]c2ccccc12)Nc1cc(Br)cc(Br)c1 | 0.5 | 0.5 | 2 | 1 | 1 | 0.25 | Activity (Klebsiella pneumoniae [1]): Active; MIC (Klebsiella pneumoniae [14]): 8 µg/mL; MIC (Klebsiella pneumoniae [15]): ≤ 0.25 µg/mL; CC50 at 18 h [2]: 86.2 µM; MIC (Acinetobacter baumannii [18]): 16 µg/mL; MIC (Acinetobacter baumannii [19]): 4 µg/mL; MIC (Klebsiella pneumoniae [20]): 1 µg/mL; Activity (Acinetobacter baumannii [3]): Active; MIC (Acinetobacter baumannii [21]): 8 µg/mL; MIC (Klebsiella pneumoniae [22]): 4 µg/mL; MIC (Acinetobacter baumannii [23]): 8 µg/mL; MIC (Acinetobacter baumannii [24]): 8 µg/mL; MIC (Klebsiella pneumoniae [25]): 32 µg/mL; MIC (Acinetobacter baumannii [26]): 4 µg/mL; Activity (Escherichia coli [9]): Active; MIC (Klebsiella pneumoniae [27]): 0.5 µg/mL; MIC (Klebsiella pneumoniae [28]): 4 µg/mL; CC50 at 18 h [11]: 64.2 µM; MIC (Klebsiella pneumoniae [30]): 2 µg/mL
O=C(NCCc1c[nH]c2ccccc12)Nc1ccc(Cl)c(Cl)c1 | 0.5 | 0.25 | 1 | 0.5 | 0.5 | 0.125 | CC50 at 18 h [2]: 117 µM; CC50 at 18 h [11]: 105 µM
